Assay results reported in ChEMBL document CHEMBL4406918, “Inhibitory Effects of Multivalent Polypeptides on the Proliferation and Metastasis of Breast Cancer Cells” (ACS Med Chem Lett, 2019).
The source made the active and inactive calls. No cut-off for these calls is given here. Where a SMILES comes first, the peptide text is derived from it. Side-chain parts run from the residue outwards.

Legend:
[1] = tested on: 4T1; test: Antiinvasive activity in mouse 4T1 cells assessed as inhibition of cell invasion at 0.2 mM incubated for 24 hrs by crystal violet staining based matrigel invasion assay relative to control; type: functional; settings: 4T1, 24 h
Outline: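 4T1 cells, Matrigel-coated Transwell invasion with 0.2 mM compound. Invasion rate comes from counting cells on the underside of the Matrigel-coated porous membrane, relative to untreated control. Mean ± SD, n = 3.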

[2] = Toxicity in BALB/c mouse xenografted with mouse 4T1 cells assessed as induction of morphological lesions in kidney at 10 mg/kg administered intratumorally and measured after 24 days by H and E staining based inverted optical microscopic method; type: organism-based; settings: in vivo, other, 576 h
[3] = tested on: 4T1; test: Antitumour activity against mouse 4T1 cells xenografted in BALB/c mouse assessed as reduction in number of lung tumor metastatic nodules at 10 mg/kg administered intratumorally and measured after 24 days by H and E staining based inverted optical microscopic method; type: functional, organism-based
Outline: (§1)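 After 6 doses of 10 mg/kg to 4T1 tumour-bearing BALB/c mice (saline control), lungs were photographed whole and examined histopathologically for the number and size of metastatic nodules.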

[4] = tested on: 4T1; test: Inhibition of cell migration in mouse 4T1 cells assessed as wound closure rate at 0.2 mM measured up to 36 hrs by inverted optical microscopic method based wound healing assay (reference value: 82%); type: functional; parameters: scale not given: the % may be the effect or the level left
[5] = Toxicity in BALB/c mouse xenografted with mouse 4T1 cells assessed as change in body weight at 10 mg/kg administered intratumorally and measured after 24 days; type: organism-based; settings: in vivo, other, 576 h
Outline: (§2)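 BALB/c mice bearing subcutaneous 4T1 tumours received 6 doses of 10 mg/kg, with equal YSL-monomer molar amounts across compounds and saline as control. Tumour volume growth curves and body weights were tracked. Mean ± SD, n = 5.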

[6] = tested on: 4T1; test: Inhibition of metastasis in mouse 4T1 cells assessed as disruption in F-actin arrangement at 0.2 mM incubated for 24 hrs by Hoechst 33342 staining based confocal laser scanning microscopic method; type: functional, cell-based
Outline: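 After 24 h at 0.2 mM, 4T1 cells were stained for F-actin with Alexa Fluor 488 phalloidin and for nuclei with Hoechst 33342, then imaged by fluorescence for cytoskeletal arrangement and cell morphology.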

[7] = tested on: 4T1; test: Induction of apoptosis in mouse 4T1 cells assessed as late apoptotic cells at 0.4 mM incubated for 24 hrs by Annexin V-FITC/PI based FACS analysis (reference value: 6.62%); type: functional
[8] = tested on: 4T1; test: Antitumour activity against mouse 4T1 cells xenografted in BALB/c mouse assessed as reduction in size of lung tumor metastatic nodules at 10 mg/kg administered intratumorally and measured after 24 days by H and E staining based inverted optical microscopic method; type: functional, organism-based; outline: as §1
[9] = tested on: Erythrocyte; test: Hemolytic activity in BALB/c mouse RBC at 3.2 mM incubated for 2 hrs by UV-Vis spectrophotometric analysis; type: ADME, cell-based; settings: 3200 µM
Outline: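 Hemolysis assay on red blood cells with dendrimers up to 3.2 mM. Result is expressed as hemolysis rate, with under 5% taken as acceptable.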

[10] = tested on: 4T1; test: Antiproliferative activity against mouse 4T1 cells at 0.1 mM incubated for 24 hrs by MTT assay; type: functional, cell-based
[11] = tested on: 4T1; test: Induction of apoptosis in mouse 4T1 cells assessed as early apoptotic cells at 0.4 mM incubated for 24 hrs by Annexin V-FITC/PI based FACS analysis (reference value: 0.76%); type: functional
[12] = tested on: 4T1; test: Induction of apoptosis in mouse 4T1 cells assessed as necrotic cells at 0.4 mM incubated for 24 hrs by Annexin V-FITC/PI based FACS analysis (reference value: 0.47%); type: functional
[13] = Stability in fetal bovine serum assessed as parent compound remaining measured after 12 hrs by RP-HPLC analysis; type: ADME, cell-free, Bos taurus; settings: cattle, read-out: Stability
Outline: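 Peptides incubated in serum, and the fraction of intact YSL was measured over time up to 12 h, including a 4 h point.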

[14] = tested on: 4T1; test: Antitumour activity against mouse 4T1 cells xenografted in BALB/c mouse assessed as increase in number of TUNEL positive cells at 10 mg/kg administered intratumorally and measured after 24 days by H and E staining based inverted optical microscopic method; type: functional, organism-based
Outline: (§3)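 BALB/c mice bearing subcutaneous 4T1 tumours received 6 doses at 10 mg/kg body weight, matched for YSL monomer molar amount, with saline as control. Tumour sections were stained for H&E, CD31, Ki-67 and TUNEL. n = 5.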

[15] = tested on: 4T1; test: Induction of cell cycle arrest in mouse 4T1 cells assessed as accumulation at S phase at 0.4 mM incubated for 24 hrs by PI staining based flow cytometric analysis (Rvb =42.35%); type: functional
[16] = tested on: 4T1; test: Induction of cell cycle arrest in mouse 4T1 cells assessed as accumulation at G2/M phase at 0.4 mM incubated for 24 hrs by PI staining based flow cytometric analysis (reference value: 19.82%); type: functional
[17] = biological target: Matrix metalloproteinase-9 (Mus musculus) (UniProt P41245); test: Residual MMP9 activity in mouse 4T1 cells at 0.2 mM incubated for 24 hrs by coomassie brilliant blue staining based gelatin zymography assay relative to control
[18] = tested on: 4T1; test: Induction of apoptosis in mouse 4T1 cells at 0.8 mM incubated for 24 hrs by PI staining based inverted microscopic method; type: functional, cell-based
Outline: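 Live–dead staining of 4T1 cells after 24 h exposure, with PI uptake imaged microscopically. A higher 0.8 mM dose was also tested.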

[19] = tested on: 4T1; test: Antitumour activity against mouse 4T1 cells xenografted in BALB/c mouse assessed as increase in damage of tumor tissue at 10 mg/kg administered intratumorally and measured after 24 days by H and E staining based inverted optical microscopic method; type: functional, organism-based
Outline: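 Tumours from 4T1-bearing BALB/c mice given 6 doses of 10 mg/kg (saline control) were sectioned and stained with H&E, plus CD31, Ki-67 and TUNEL.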

[20] = Toxicity in BALB/c mouse xenografted with mouse 4T1 cells assessed as change in blood urea nitrogen level at 10 mg/kg administered intratumorally and measured after 24 days; type: organism-based; settings: in vivo, other, 576 h
[21] = tested on: 4T1; test: Induction of cell cycle arrest in mouse 4T1 cells assessed as accumulation at G0/G1 phase at 0.4 mM incubated for 24 hrs by PI staining based flow cytometric analysis (reference value: 37.78%); type: functional
[22] = tested on: 4T1; test: Antiproliferative activity against mouse 4T1 cells assessed as cell death at 0.2 mM incubated for 24 hrs by MTT assay relative to control; type: functional
Outline: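 Mouse 4T1 breast cancer cells exposed for 24 h (doses include 0.1 and 0.2 mM), then read by MTT for viability or cell death. Mean ± SD, n = 6.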

[23] = tested on: 4T1; test: Inhibition of cell migration in mouse 4T1 cells assessed as migration frequency at 0.2 mM incubated for 24 hrs by crystal violet staining based transwell assay relative to control; type: functional; parameters: scale not given: the % may be the effect or the level left
Outline: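 4T1 cells, Transwell migration with 24 h exposure to 0.2 mM. Migration rate comes from counting cells on the bottom of the porous membrane. Mean ± SD, n = 3.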

[24] = Toxicity in BALB/c mouse xenografted with mouse 4T1 cells assessed as induction of morphological lesions in heart at 10 mg/kg administered intratumorally and measured after 24 days by H and E staining based inverted optical microscopic method; type: organism-based; settings: in vivo, other, 576 h
[25] = Toxicity in BALB/c mouse xenografted with mouse 4T1 cells assessed as induction of morphological lesions in liver at 10 mg/kg administered intratumorally and measured after 24 days by H and E staining based inverted optical microscopic method; type: organism-based; settings: in vivo, other, 576 h
[26] = Toxicity in BALB/c mouse xenografted with mouse 4T1 cells assessed as change in serum creatinine level at 10 mg/kg administered intratumorally and measured after 24 days; type: organism-based; settings: in vivo, other, 576 h
[27] = tested on: 4T1; test: Induction of apoptosis in mouse 4T1 cells assessed as viable cells at 0.4 mM incubated for 24 hrs by Annexin V-FITC/PI based FACS analysis (reference value: 92.2%); type: functional; settings: 4T1, 24 h, read-out: Activity
[28] = Toxicity in BALB/c mouse xenografted with mouse 4T1 cells assessed as induction of morphological lesions in spleen at 10 mg/kg administered intratumorally and measured after 24 days by H and E staining based inverted optical microscopic method; type: organism-based; settings: in vivo, other, 576 h
[29] = tested on: 4T1; test: Antitumour activity against mouse 4T1 cells xenografted in BALB/c mouse assessed as inhibition in tumor growth at 10 mg/kg administered intratumorally and measured every 3 days for 24 days; type: functional, organism-based; outline: as §2
[30] = tested on: 4T1; test: Inhibition of metastasis in mouse 4T1 cells assessed as formation of pseudopods at 0.2 mM incubated for 24 hrs by SEM analysis; type: functional, cell-based
Outline: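 4T1 cells treated 24 h, then imaged by scanning electron microscopy for pseudopod formation. Dendrimers were tested at 0.2 mM and the reference at 10–5 mM.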

[31] = tested on: 4T1; test: Antitumour activity against mouse 4T1 cells xenografted in BALB/c mouse assessed as increase in cytotoxic tumor cell death at 10 mg/kg administered intratumorally and measured after 24 days by H and E staining based inverted optical microscopic method; type: functional, organism-based; outline: as §3
[32] = tested on: 4T1; test: Inhibition of metastasis in mouse 4T1 cells assessed as shortening in actin filaments at 0.2 mM incubated for 24 hrs by Hoechst 33342 staining based confocal laser scanning microscopic method; type: functional, cell-based
Outline: (§4)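 After 24 h treatment, 4T1 cells were stained with Alexa Fluor 488 phalloidin for F-actin and Hoechst 33342 for nuclei, then imaged by fluorescence microscopy to assess cytoskeleton and cell morphology.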

[33] = tested on: 4T1; test: Inhibition of metastasis in mouse 4T1 cells assessed as cell shrinkage at 0.2 mM incubated for 24 hrs by Hoechst 33342 staining based confocal laser scanning microscopic method; type: functional; outline: as §4

Matrix metalloproteinase-9 (Mus musculus), sequence (P41245 whole entry): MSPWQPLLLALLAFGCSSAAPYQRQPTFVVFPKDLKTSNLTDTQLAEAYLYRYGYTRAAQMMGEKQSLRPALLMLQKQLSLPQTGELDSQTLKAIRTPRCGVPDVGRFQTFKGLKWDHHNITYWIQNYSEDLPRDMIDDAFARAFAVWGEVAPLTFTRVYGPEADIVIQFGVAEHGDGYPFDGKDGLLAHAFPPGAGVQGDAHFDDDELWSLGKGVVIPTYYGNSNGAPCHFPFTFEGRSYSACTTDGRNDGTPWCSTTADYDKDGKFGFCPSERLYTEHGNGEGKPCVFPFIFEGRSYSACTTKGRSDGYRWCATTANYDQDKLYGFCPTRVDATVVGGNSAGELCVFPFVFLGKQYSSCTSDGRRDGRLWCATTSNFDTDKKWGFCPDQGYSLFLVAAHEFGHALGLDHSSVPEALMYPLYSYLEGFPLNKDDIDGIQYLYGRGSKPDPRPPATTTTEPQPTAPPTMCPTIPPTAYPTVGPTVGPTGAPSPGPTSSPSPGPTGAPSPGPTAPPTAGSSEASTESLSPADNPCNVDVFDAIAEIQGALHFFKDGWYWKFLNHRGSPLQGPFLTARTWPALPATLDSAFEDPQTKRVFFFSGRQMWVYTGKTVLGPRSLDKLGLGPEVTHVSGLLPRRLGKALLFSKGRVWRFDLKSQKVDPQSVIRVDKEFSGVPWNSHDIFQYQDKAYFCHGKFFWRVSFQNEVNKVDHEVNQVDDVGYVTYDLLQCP

COC(=O)[C@H](CCCCNC(=O)[C@H](CC(C)C)NC(=O)[C@H](CO)NC(=O)[C@@H](N)Cc1ccc(O)cc1)NC(=O)[C@H](CC(C)C)NC(=O)[C@H](CO)NC(=O)[C@@H](N)Cc1ccc(O)cc1 (H-YSLK([Leu-Ser-Tyr])-OMe)
inhibition at 200 µM [1]: 70%
Activity [2]: Non-Toxic
Activity [3]: Active
Activity [4]: 79%
Activity [5]: Non-Toxic
F-actin disruption (qualitative) [6]: Active
Activity [7]: 18.8%
Activity [8]: Active
Activity [9]: Non-Toxic
Activity [10]: inactive
Activity [11]: 0.77%
Activity [12]: 0.26%
remaining at 12 h [13]: > 80%
Activity [14]: Active
Activity [15]: 47.25%
Activity [16]: 15.35%
residual activity [17]: 75%
Activity [18]: Active
Activity [19]: Active
Activity [20]: Non-Toxic
Activity [21]: 37.72%
Activity [22]: 5%
Activity [23]: 68%
Activity [24]: Non-Toxic
Activity [25]: Non-Toxic
Activity [26]: Non-Toxic
viability at 400 µM [27]: 80.2%
Activity [28]: Non-Toxic
Activity [29]: Active

COC(=O)[C@H](CCCCNC(=O)[C@H](CCCCNC(=O)[C@H](CC(C)C)NC(=O)[C@H](CO)NC(=O)[C@@H](N)Cc1ccc(O)cc1)NC(=O)[C@H](CC(C)C)NC(=O)[C@H](CO)NC(=O)[C@@H](N)Cc1ccc(O)cc1)NC(=O)[C@H](CCCCNC(=O)[C@H](CC(C)C)NC(=O)[C@H](CO)NC(=O)[C@@H](N)Cc1ccc(O)cc1)NC(=O)[C@H](CC(C)C)NC(=O)[C@H](CO)NC(=O)[C@@H](N)Cc1ccc(O)cc1
inhibition at 200 µM [1]: 41%
Activity [2]: Non-Toxic
Activity [3]: Active
Activity [4]: 76%
Activity [5]: Non-Toxic
F-actin disruption (qualitative) [6]: Active
Activity [7]: 20.4%
inhibition [30]: inactive
Activity [8]: Active
Activity [9]: Non-Toxic
Activity [10]: inactive
Activity [11]: 0.7%
Activity [31]: Active
Activity [12]: 1.23%
remaining at 12 h [13]: > 80%
Activity [14]: Active
Activity [15]: 46.98%
Activity [16]: 15.31%
residual activity [17]: 70%
Activity [18]: Active
Activity [19]: Active
Activity [20]: Non-Toxic
Activity [21]: 38.06%
Activity [22]: 10%
inhibition [32]: Active
Activity [23]: 39%
Activity [24]: Non-Toxic
Activity [25]: Non-Toxic
Activity [26]: Non-Toxic
viability at 400 µM [27]: 77.7%
Activity [28]: Non-Toxic
inhibition [33]: Active
